What was measured:
[1] = biological target: T1, Amine oxidase [flavin-containing] B (Bos taurus, UniProt P56560); assay: Kinetic constant (KI) was calculated by inhibition of monoamino oxidase B (MAO B); Inactive
T1 sequence (P56560 whole entry): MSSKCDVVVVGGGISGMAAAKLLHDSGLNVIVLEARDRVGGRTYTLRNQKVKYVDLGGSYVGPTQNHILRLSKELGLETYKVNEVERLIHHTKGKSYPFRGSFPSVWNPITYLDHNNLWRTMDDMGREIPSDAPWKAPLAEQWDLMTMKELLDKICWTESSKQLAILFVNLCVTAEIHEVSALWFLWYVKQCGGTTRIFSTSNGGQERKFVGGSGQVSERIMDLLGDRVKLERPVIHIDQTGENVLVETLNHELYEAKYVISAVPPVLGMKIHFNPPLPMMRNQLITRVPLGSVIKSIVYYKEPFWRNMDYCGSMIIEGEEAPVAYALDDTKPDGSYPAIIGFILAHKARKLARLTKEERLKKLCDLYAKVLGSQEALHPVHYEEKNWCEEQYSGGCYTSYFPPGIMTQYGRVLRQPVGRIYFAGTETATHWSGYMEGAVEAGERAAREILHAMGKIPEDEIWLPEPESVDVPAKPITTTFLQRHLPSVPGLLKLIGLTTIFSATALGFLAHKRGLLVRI
How it was run: (§1)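 Bovine liver MAO B (isolated by published method), 25 °C, 100 mM Tris-HCl pH 9.00. Enzyme incubated with several inactivator concentrations; aliquots withdrawn periodically and residual activity read by benzylamine oxidation (OD change at 250 nm). Irreversibility tested by 24 h dialysis against Tris-HCl pH 9.0.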

[2] = Ratio of Kinetic constant (Kcat) / Inactivation constant (Kinact) of the MAO B; Inactive
How it was run: (§2)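 Turnover from H2O2 release: bovine MAO B with amine at several concentrations in 100 mM Tris-HCl pH 9.00, 25 °C, 90 s (1–2 min for some); leuco crystal violet/horseradish peroxidase in acetate pH 4.5 added, A596 converted via extinction coefficient. Km and kcat from Hanes plots; ratio is kcat over kinact from time-dependent inactivation.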

[3] = biological target: T1, Amine oxidase [flavin-containing] B; assay: Kinetic constant was calculated by inhibition of monoamino oxidase B (MAO B); Inactive; how it was run: as §1
[4] = biological target: T1, Amine oxidase [flavin-containing] B; assay: Kinetic constant was calculated by inhibition of monoamino oxidase B (MAO B); how it was run: as §1
[5] = biological target: T1, Amine oxidase [flavin-containing] B; assay: Kinetic constant (KI) was calculated by inhibition of monoamino oxidase B (MAO B); how it was run: as §1
[6] = Ratio of Kinetic constant (Kcat) / Inactivation constant (Kinact) of the MAO B
How it was run: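 Bovine MAO B. For kcat, the enzyme was incubated for 1–2 min at 25 °C with several substrate concentrations in 100 mM Tris-HCl, pH 9.00. H2O2 was read as A596 after leuco crystal violet, peroxidase and pH 4.5 acetate were added, and kcat was taken from Hanes plots. For kinact, enzyme was incubated with varied inactivator concentrations (Tris-HCl, pH 9.00, 25 °C), and aliquots were assayed periodically.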

[7] = Ratio is Kinetic constant (Kcat) / Inactivation constant (Kinact) of the MAO B; how it was run: as §2

Row | SMILES | Ki [1] | Ratio [2] | Ki [3] | Ki [4] [mM] | Ki [5] [mM] | Ratio [6] | Ratio [7]
1 | CCCCCNCC(=O)O | Not Active | Not Active | Not Active | – | – | – | –
2 | CCCCCNCC(N)=O [MILACEMIDE] | – | – | – | 1.08 | 0.94 | 26289 | –
3 | CCCCCNCC(=O)OCC | – | – | – | 2 | 14.2 | 4435 | –

Second part, the compound after the results:

Row | Ki [1] | Ratio [2] | Ki [3] | Ki [4] [mM] | Ki [5] [mM] | Ratio [6] | Ratio [7] | SMILES
4 | – | – | – | 4.94 | 5.79 | – | 9091 | CCCCCNCCC#N
5 | – | – | – | 4.94 | 14 | – | 3394 | CCCCCNCC#N

From ChEMBL document CHEMBL1126593, “Inactivation of monoamine oxidase B by analogues of the anticonvulsant agent milacemide (2-(n-pentylamino)acetamide)” (J Med Chem, 1993)
